Data: ChEMBL document CHEMBL4041496, “Natural-Based Indirubins Display Potent Cytotoxicity toward Wild-Type and T315I-Resistant Leukemia Cell Lines” (J Nat Prod, 2016)
The source made the active and inactive calls. No rule for the calls is given here.

Assays:
Aurora kinase A = molecular target: T1, Aurora kinase A (Homo sapiens, UniProt O14965); experiment: Inhibition of recombinant Aurora A (unknown origin) after 120 mins in presence of [33P]ATP
T1 sequence (O14965 whole entry): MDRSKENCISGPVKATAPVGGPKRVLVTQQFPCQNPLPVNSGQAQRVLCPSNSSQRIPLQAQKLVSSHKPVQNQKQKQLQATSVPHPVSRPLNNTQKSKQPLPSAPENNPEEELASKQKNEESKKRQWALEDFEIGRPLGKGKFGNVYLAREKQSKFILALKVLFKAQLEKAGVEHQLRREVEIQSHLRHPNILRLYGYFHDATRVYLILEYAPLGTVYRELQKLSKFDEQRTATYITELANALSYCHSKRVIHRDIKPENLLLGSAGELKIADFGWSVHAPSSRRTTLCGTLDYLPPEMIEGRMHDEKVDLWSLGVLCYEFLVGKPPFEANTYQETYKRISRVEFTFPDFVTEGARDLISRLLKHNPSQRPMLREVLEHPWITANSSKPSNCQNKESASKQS

[1] = molecular target: Tyrosine-protein kinase ABL1 (Homo sapiens, UniProt P00519); experiment: Inhibition of recombinant ABL1 (unknown origin) after 120 mins in presence of [33P]ATP
[2] = molecular target: Tyrosine-protein kinase ABL1 (Homo sapiens, UniProt P00519, T315I); experiment: Inhibition of recombinant ABL1 T315I mutant (unknown origin) after 120 mins in presence of [33P]ATP
KCL-22 [3] = experiment: Cytotoxicity against human KCL22 cells assessed as cell viability at 1 uM after 48 hrs by MTS assay relative to control; assay type: functional; details: for viability at 1 µM: Homo sapiens, KCL-22, 48 h, read-out: Activity
In short: (§1)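 Single-concentration screen: KCL-22 cells, or KCL-22 cells expressing T315I mutant Bcr-Abl, grown in RPMI-1640 with 10% FBS. Cells were seeded at 10 000/well, held overnight at 37 °C in 5% CO2, then exposed to 1 μM compound for 48 h, with DMSO as vehicle control. Viability was read by MTS tetrazolium-to-formazan conversion, absorbance 490 nm, in triplicate.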

[4] = molecular target: Tyrosine-protein kinase JAK2 (Homo sapiens, UniProt O60674); experiment: Inhibition of recombinant JAK2 (unknown origin) after 120 mins in presence of [33P]ATP
Sequence of Tyrosine-protein kinase JAK2 (O60674 whole entry): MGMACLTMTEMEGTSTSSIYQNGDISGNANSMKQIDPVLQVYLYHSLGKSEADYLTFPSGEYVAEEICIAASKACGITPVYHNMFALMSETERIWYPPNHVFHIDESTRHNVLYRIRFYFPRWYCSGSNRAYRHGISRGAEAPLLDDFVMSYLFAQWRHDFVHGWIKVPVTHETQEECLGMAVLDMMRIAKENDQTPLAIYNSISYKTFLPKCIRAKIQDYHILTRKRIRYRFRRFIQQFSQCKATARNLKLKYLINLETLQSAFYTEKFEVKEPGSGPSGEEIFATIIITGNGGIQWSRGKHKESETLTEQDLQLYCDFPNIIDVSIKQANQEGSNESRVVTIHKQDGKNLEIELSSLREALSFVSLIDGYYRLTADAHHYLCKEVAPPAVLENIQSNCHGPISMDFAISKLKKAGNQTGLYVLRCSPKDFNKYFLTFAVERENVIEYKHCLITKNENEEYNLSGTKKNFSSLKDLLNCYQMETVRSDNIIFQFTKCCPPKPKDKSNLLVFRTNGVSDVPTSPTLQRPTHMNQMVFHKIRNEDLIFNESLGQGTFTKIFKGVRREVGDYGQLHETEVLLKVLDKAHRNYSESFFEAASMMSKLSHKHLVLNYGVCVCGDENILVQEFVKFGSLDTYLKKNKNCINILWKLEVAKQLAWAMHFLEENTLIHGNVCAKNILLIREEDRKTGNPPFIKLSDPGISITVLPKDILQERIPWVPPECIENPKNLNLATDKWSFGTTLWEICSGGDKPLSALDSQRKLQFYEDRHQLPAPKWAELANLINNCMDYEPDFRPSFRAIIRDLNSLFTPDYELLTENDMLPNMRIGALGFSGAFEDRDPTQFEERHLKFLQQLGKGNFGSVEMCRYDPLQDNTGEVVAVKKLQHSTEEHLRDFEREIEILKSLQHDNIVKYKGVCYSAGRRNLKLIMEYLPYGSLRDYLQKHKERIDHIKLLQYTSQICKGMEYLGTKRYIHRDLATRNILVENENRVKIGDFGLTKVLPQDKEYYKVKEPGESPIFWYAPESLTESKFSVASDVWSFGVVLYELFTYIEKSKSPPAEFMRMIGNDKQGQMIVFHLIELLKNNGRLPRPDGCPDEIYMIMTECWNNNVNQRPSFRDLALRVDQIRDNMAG

[5] = molecular target: Proto-oncogene tyrosine-protein kinase Src (Homo sapiens, UniProt P12931); experiment: Inhibition of recombinant c-Src (unknown origin) after 120 mins in presence of [33P]ATP
Sequence of Proto-oncogene tyrosine-protein kinase Src (P12931 2-536 limits assumed): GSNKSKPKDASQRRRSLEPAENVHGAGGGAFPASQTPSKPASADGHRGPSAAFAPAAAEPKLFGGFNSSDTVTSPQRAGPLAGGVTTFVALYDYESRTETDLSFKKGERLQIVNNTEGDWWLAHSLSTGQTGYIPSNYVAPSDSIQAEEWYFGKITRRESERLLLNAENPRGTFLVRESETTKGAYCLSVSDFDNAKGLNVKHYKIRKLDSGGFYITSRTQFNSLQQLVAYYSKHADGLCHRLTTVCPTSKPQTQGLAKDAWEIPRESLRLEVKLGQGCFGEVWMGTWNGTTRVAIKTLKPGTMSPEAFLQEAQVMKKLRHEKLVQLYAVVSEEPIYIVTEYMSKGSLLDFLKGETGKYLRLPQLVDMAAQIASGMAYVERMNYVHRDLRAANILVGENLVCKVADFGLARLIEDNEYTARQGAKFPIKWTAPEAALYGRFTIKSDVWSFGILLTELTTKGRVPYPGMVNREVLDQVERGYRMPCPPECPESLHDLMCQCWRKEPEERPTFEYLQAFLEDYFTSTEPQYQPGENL

KCL-22 [6] = experiment: Cytotoxicity against human KCL22 cells harboring ABL1 T315I mutant assessed as cell viability at 1 uM after 48 hrs by MTS assay relative to control; assay type: functional; details: for viability at 1 µM: Homo sapiens, KCL-22, 48 h, read-out: Activity; in short: as §1
KCL-22 [7] = experiment: Cytotoxicity against human KCL22 cells assessed as reduction in cell viability after 48 hrs by MTS assay; assay type: functional, cell-based
KCL-22 [8] = experiment: Cytotoxicity against human KCL22 cells harboring ABL1 T315I mutant assessed as reduction in cell viability after 48 hrs by MTS assay; assay type: functional, cell-based; details: KCL-22, 48 h
KCL-22 [9] = experiment: Cytotoxicity against human KCL22 cells assessed as reduction in cell viability at 1 uM after 48 hrs by MTS assay; assay type: functional, cell-based; in short: as §1
KCL-22 [10] = experiment: Cytotoxicity against human KCL22 cells harboring ABL1 T315I mutant assessed as reduction in cell viability at 1 uM after 48 hrs by MTS assay; assay type: functional, cell-based; in short: as §1

SMILES: COCCN1CCN(CCO/N=C2/C(=C3/C(=O)Nc4cc(Br)ccc43)Nc3ccccc32)CC1 [listing 1 of 2 here]
- IC50 (Aurora kinase A): > 10 µM
- IC50 [1]: 3.44 µM
- IC50 [2]: > 10 µM
- viability at 1 µM (KCL-22 [3]): > 50%
- IC50 [4]: > 10 µM
- IC50 [5]: 0.0039 µM
- viability at 1 µM (KCL-22 [6]): < 50%

SMILES: O=C1Nc2cc(Br)ccc2/C1=C1/Nc2ccccc2/C1=N\OCCN1CCN(CCO)CC1 [listing 1 of 2 here]
- viability at 1 µM (KCL-22 [3]): > 50%
- viability at 1 µM (KCL-22 [6]): > 50%

SMILES: O=C1Nc2cc(Br)ccc2/C1=C1/Nc2ccccc2/C1=N\OCCN1CCCC1 [listing 1 of 2 here]
- IC50 (Aurora kinase A): 0.079 µM
- IC50 [1]: 0.106 µM
- IC50 [2]: 4.56 µM
- Activity (KCL-22 [3]): <50%
- IC50 [4]: 7.46 µM
- IC50 [5]: 0.0049 µM
- Activity (KCL-22 [6]): <50%

SMILES: O=C1Nc2cc(Br)ccc2/C1=C1/Nc2ccccc2/C1=N\OCCN1CCCC1 [listing 2 of 2 here]
- IC50 (Aurora kinase A): 0.175 µM
- IC50 [2]: 5.94 µM
- viability at 1 µM (KCL-22 [3]): < 50%
- IC50 [4]: 4.41 µM
- IC50 [5]: 0.0022 µM
- viability at 1 µM (KCL-22 [6]): < 50%

SMILES: O=C1Nc2cc(Br)ccc2/C1=C1/Nc2ccccc2C1=O
- viability at 1 µM (KCL-22 [3]): > 50%
- viability at 1 µM (KCL-22 [6]): > 50%

SMILES: O=C1Nc2cc(Br)ccc2/C1=C1/Nc2ccccc2/C1=N\OCCN1CCNCC1 [listing 1 of 2 here]
- IC50 (Aurora kinase A): 0.0071 µM
- IC50 [1]: 0.00087 µM
- IC50 (KCL-22 [7]; kcl-22): 0.33 µM
- IC50 [2]: 0.0094 µM
- IC50 (KCL-22 [8]): 0.43 µM
- viability at 1 µM (KCL-22 [3]): < 50%
- IC50 [4]: 0.224 µM
- IC50 [5]: < 0.0005 µM
- viability at 1 µM (KCL-22 [6]): < 50%

SMILES: CN1C(=O)/C(=C2\Nc3ccccc3\C2=N/O)c2ccc(Br)cc21
- viability at 1 µM (KCL-22 [3]): > 50%
- viability at 1 µM (KCL-22 [6]): > 50%

SMILES: O=C1Nc2cc(Br)ccc2/C1=C1/Nc2ccccc2/C1=N\O [6BIO]
- viability at 1 µM (KCL-22 [3]): > 50%
- viability at 1 µM (KCL-22 [6]): > 50%

SMILES: N#Cc1ccc(NC(=O)O/N=C2/C(=C3/C(=O)Nc4cc(Br)ccc43)Nc3ccccc32)cc1
- viability at 1 µM (KCL-22 [3]): > 50%
- viability at 1 µM (KCL-22 [6]): > 50%

SMILES: O=C1Nc2cc(Br)ccc2/C1=C1/Nc2ccccc2/C1=N\OCC(O)CO (stereo unspecified)
- IC50 (KCL-22 [7]; Homo sapiens, KCL-22, 48 h): 0.75 µM
- viability at 1 µM (KCL-22 [3]): < 50%
- viability at 1 µM (KCL-22 [6]): > 50%

SMILES: O=C1Nc2cc(Br)ccc2/C1=C1/Nc2ccccc2/C1=N\OCCN1CCN(CCO)CC1 [listing 2 of 2 here]
- IC50 (KCL-22 [7]; Homo sapiens, KCL-22, 48 h): 0.83 µM
- Activity (KCL-22 [3]): <50%
- Activity (KCL-22 [6]): >50%

SMILES: O=C1Nc2cc(Br)ccc2/C1=C1/Nc2ccccc2/C1=N\OCCN1CCNCC1 [listing 2 of 2 here]
- IC50 (KCL-22 [7]; kcl-22): 0.78 µM
- Activity (KCL-22 [3]): <50%
- Activity (KCL-22 [6]): >50%

SMILES: CC(=O)O/N=C1/C(=C2/C(=O)Nc3cc(Br)ccc32)Nc2ccccc21 [6-BROMOINDIRUBIN-3'-ACETOXIME]
- viability at 1 µM (KCL-22 [3]): > 50%
- viability at 1 µM (KCL-22 [6]): > 50%

SMILES: O=C1Nc2cc(Br)ccc2/C1=C1/Nc2ccccc2/C1=N\OCCN1CCN(CCOCCO)CC1 [listing 1 of 2 here]
- viability at 1 µM (KCL-22 [3]): > 50%
- viability at 1 µM (KCL-22 [6]): < 50%

SMILES: O=C(NC(Cl)(Cl)Cl)O/N=C1/C(=C2/C(=O)Nc3cc(Br)ccc32)Nc2ccccc21
- viability at 1 µM (KCL-22 [3]): > 50%
- viability at 1 µM (KCL-22 [6]): > 50%

SMILES: CCCCCNC(=O)O/N=C1/C(=C2/C(=O)Nc3cc(Br)ccc32)Nc2ccccc21
- viability at 1 µM (KCL-22 [3]): > 50%
- viability at 1 µM (KCL-22 [6]): > 50%

SMILES: CN1CCN(CCO/N=C2/C(=C3/C(=O)Nc4cc(Br)ccc43)Nc3ccccc32)CC1 [listing 1 of 2 here]
- IC50 (KCL-22 [7]; Homo sapiens, KCL-22, 48 h): 0.9 µM
- Activity (KCL-22 [3]): <50%
- Activity (KCL-22 [6]): >50%

SMILES: CN(CCO/N=C1/C(=C2/C(=O)Nc3cc(Br)ccc32)Nc2ccccc21)CC(O)CO (stereo unspecified) [listing 1 of 2 here]
- IC50 (Aurora kinase A): 0.0097 µM
- IC50 [1]: 0.0072 µM
- IC50 [2]: 0.178 µM
- Activity (KCL-22 [3]): <50%
- IC50 [4]: 0.551 µM
- IC50 [5]: < 0.0005 µM
- Activity (KCL-22 [6]): <50%

SMILES: CCN(CC)C(=O)O/N=C1/C(=C2/C(=O)Nc3cc(Br)ccc32)Nc2ccccc21
- viability at 1 µM (KCL-22 [3]): > 50%
- viability at 1 µM (KCL-22 [6]): > 50%

SMILES: COCCN1CCN(CCO/N=C2/C(=C3/C(=O)Nc4cc(Br)ccc43)Nc3ccccc32)CC1 [listing 2 of 2 here]
- IC50 (Aurora kinase A): 0.33 µM
- IC50 [1]: 0.468 µM
- IC50 [2]: > 10 µM
- Activity (KCL-22 [3]): >50%
- IC50 [4]: > 10 µM
- IC50 [5]: 0.0017 µM
- Activity (KCL-22 [6]): <50%

SMILES: COC(=O)c1ccc2c(c1)C(=O)/C(=C1/C(=O)N(C)c3c(Br)cccc31)N2
- Activity (KCL-22 [9]): inactive
- Activity (KCL-22 [10]): inactive

SMILES: CC(=O)c1ccc(NC(=O)O/N=C2/C(=C3/C(=O)Nc4cc(Br)ccc43)Nc3ccccc32)cc1
- viability at 1 µM (KCL-22 [3]): > 50%
- viability at 1 µM (KCL-22 [6]): > 50%

SMILES: CN(CCO/N=C1/C(=C2/C(=O)Nc3cc(Br)ccc32)Nc2ccccc21)CC(O)CO (stereo unspecified) [listing 2 of 2 here]
- IC50 [1]: 0.0102 µM
- IC50 [2]: 0.194 µM
- viability at 1 µM (KCL-22 [3]): < 50%
- IC50 [4]: 0.589 µM
- IC50 [5]: 0.00061 µM
- viability at 1 µM (KCL-22 [6]): < 50%

SMILES: O=C1Nc2ccccc2/C1=C1/Nc2cc(Br)ccc2C1=O
- Activity (KCL-22 [9]): inactive
- Activity (KCL-22 [10]): inactive

SMILES: O=C1Nc2cc(Br)ccc2/C1=C1/Nc2ccccc2/C1=N\OCCN1CCN(CCOCCO)CC1 [listing 2 of 2 here]
- IC50 (Aurora kinase A): 0.0149 µM
- IC50 [1]: 0.0341 µM
- IC50 [2]: 5.16 µM
- Activity (KCL-22 [3]): >50%
- IC50 [4]: > 10 µM
- IC50 [5]: 0.00083 µM
- Activity (KCL-22 [6]): >50%

SMILES: O=C1Nc2c(cccc2C(F)(F)F)/C1=C1/Nc2ccc(C(=O)O)cc2/C1=N\O
- Activity (KCL-22 [9]): inactive
- Activity (KCL-22 [10]): inactive

SMILES: O=C1Nc2c(Cl)cccc2/C1=C1/Nc2ccccc2/C1=N\O
- Activity (KCL-22 [9]): inactive
- Activity (KCL-22 [10]): inactive

SMILES: CN1CCN(CCO/N=C2/C(=C3/C(=O)Nc4cc(Br)ccc43)Nc3ccccc32)CC1 [listing 2 of 2 here]
- IC50 (KCL-22 [7]; kcl-22): 0.5 µM
- viability at 1 µM (KCL-22 [3]): < 50%
- viability at 1 µM (KCL-22 [6]): > 50%

SMILES: O=C1Nc2c(Br)cccc2/C1=C1/Nc2ccc(C(=O)O)cc2/C1=N\OCCN1CCNCC1
- Activity (KCL-22 [9]): inactive
- Activity (KCL-22 [10]): inactive

SMILES: O=C1Nc2c(cccc2C(F)(F)F)/C1=C1/Nc2ccccc2/C1=N\O
- Activity (KCL-22 [9]): inactive
- Activity (KCL-22 [10]): inactive

SMILES: O=C1Nc2c(Br)cccc2/C1=C1/Nc2cc(C(=O)O)ccc2/C1=N\OCCN1CCNCC1
- Activity (KCL-22 [9]): inactive
- Activity (KCL-22 [10]): inactive

SMILES: N#Cc1ccc2c(c1)C(=N\O)/C(=C1/C(=O)Nc3c1cccc3C(F)(F)F)N2
- Activity (KCL-22 [9]): inactive
- Activity (KCL-22 [10]): inactive

SMILES: O=C1Nc2c(Br)cccc2/C1=C1/Nc2ccccc2C1=O
- Activity (KCL-22 [9]): inactive
- Activity (KCL-22 [10]): inactive
